Measured values taken from ChEMBL document CHEMBL1126142, “Potential antitumor agents. 64. Synthesis and antitumor evaluation of dibenzo[1,4]dioxin-1-carboxamides: a new class of weakly binding DNA-intercalating agents” (J Med Chem, 1992).
Calls of active or inactive are those of the source. The calls are words filed in the database; no cut-off is given here.

What was measured:
[1] = Percentage increase in lifespan with compound after treating wild-type P388 murine leukemia cells with optimal dose; format: functional, Mus musculus
Method in brief: (§1)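 Mice bearing wild-type P388 leukemia, 10^6 cells inoculated intraperitoneally; drug given ip in 0.1 mL 30% v/v EtOH/water on days 1, 5 and 9, starting 24 h after inoculation. ILS = percentage increase in lifespan of treated over untreated tumor-bearing mice at the optimal dose (mg/kg per day); >20% counted significant. Groups of 6 mice, tests in duplicate.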

[2] = test system: Nucleic Acid; assay: Binding constant to poly[d(A-T)] by displacement of ethidium bromide; format: nucleic-acid assay
[3] = In vivo the optimal dose administered intraperitoneally to wild-type P388 murine leukemia cells; format: functional, Mus musculus
Method in brief: (§2)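 Mice received 10^6 tumor cells intraperitoneally. After 24 h, drug was given ip as a solution in 0.1 mL 30% v/v EtOH/water on days 1, 5 and 9. The optimal dose is expressed as mg/kg per day. Groups were 6 mice, with tests in duplicate.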

[4] = Lipophilicity (Rm); format: physicochemical; details: AMSA internal standard
Method in brief: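 Relative lipophilicity (Rm) was determined chromatographically using 4'-(9-acridinylamino)methanesulfonanilide (AMSA) as internal standard.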

[5] = Cytotoxicity measured on wild-type P388 murine leukemia cells; format: functional, cell-based; details: Mus musculus
Method in brief: (§3)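 A 96-well plate growth-inhibition assay in culture was run with full dose-response curves. IC50 was the drug concentration (μM) reducing cell growth to 50% of untreated controls. Values are means of three determinations. The P388/AMSA subline carries a structurally altered topoisomerase II.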

[6] = test system: P388; assay: In vivo percentage increase in lifespan with compound after treating wild-type P388 murine leukemia cells with optimal dose; Not active; format: functional, organism-based; details: Mus musculus
[7] = test system: P388; assay: Inhibitory activity against mutant murine leukemia cell line P388/AMSA; format: functional, cell-based; details: Mus musculus; method in brief: as §3
[8] = test system: P388; assay: Inhibitory activity against P388 murine leukemia cell which is topoisomerase II enzyme and resistant to classical topo II Inhibitors; format: functional, cell-based; details: Mus musculus; method in brief: as §3
[9] = In vivo percentage increase in lifespan with compound after treating wild-type P388 murine leukemia cells with optimal dose; format: functional, Mus musculus; method in brief: as §1
[10] = In vivo optimal dose administered intraperitoneally to wild-type P388 murine leukemia cells; format: functional, Mus musculus; method in brief: as §2

Compound	ILS [1] [%]	Log K [2]	OD [3] [mg/kg]	Rm [4]	IC50 [5] [nM]	ILS [6]	IC50 [7] [nM]	IC50 [8] [nM]	ILS [9] [%]	OD [10] [mg/kg]
CN(C)CCNC(=O)c1cccc2c1Oc1ccc([N+](=O)[O-])cc1O2	96	5.64	150	-0.14	6000					
CN(C)CCNC(=O)c1cccc2c1Oc1cc(Br)ccc1O2		5.35	150	0.18	3000	inactive				
CN(C)CCNC(=O)c1cccc2c1Oc1cccc([N+](=O)[O-])c1O2		5.06	150	-0.2	2500	inactive				
CN(C)CCNC(=O)c1cccc2c1Oc1c(Br)cccc1O2	154	5.23	100	-0.01	210		730			
Cc1cccc2c1Oc1cccc(C(=O)NCCN(C)C)c1O2		5.26	45	0.14	2100	inactive				
CN(C)CCNC(=O)c1cccc2c1Oc1ccc(Cl)cc1O2		5.11	100	0.1	1600	inactive				
COc1cccc2c1Oc1cccc(C(=O)NCCN(C)C)c1O2		5.18	100	-0.19	1600	inactive				
CN(C)CCNC(=O)c1cccc2c1Oc1ncccc1O2			65	-0.38	830	inactive		930		
COc1cccc2c1Oc1c(cccc1C(=O)NCCN(C)C)O2	45	5.55	45	-0.02	380		520			
CN(C)CCNC(=O)c1cccc2c1Oc1c(cccc1C(=O)NCCN(C)C)O2		4.48	100	-0.68	720	inactive				
Cc1cccc2c1Oc1c(cccc1C(=O)NCCN(C)C)O2	144	5.28	100	0.09	250		7700			
CN(C)CCNC(=O)c1cccc2c1Oc1cccnc1O2		4.73	100	-0.49	8000	inactive				
CN(C)CCNC(=O)c1ccc2c(c1)Oc1ccccc1O2		4.84	150	0.11	5800	inactive				
CN(C)CCNC(=O)c1cccc2c1Oc1ccccc1O2		5.05		0.01	3000		1800		76	150
CN(C)CCNC(=O)c1cccc2c1Oc1c(cccc1[N+](=O)[O-])O2		5.11	20	-0.28	32	inactive	450			
CN(C)CCNC(=O)c1cccc2c1Oc1cc([N+](=O)[O-])ccc1O2	96	5.64	150	-0.14	3700					
CN(C)CCNC(=O)c1ccc2c(c1)Oc1ccc(C(=O)NCCN(C)C)cc1O2		6.81	225	-1.21	> 10000	inactive				
CN(C)CCCCNC(=O)c1cccc2c1Oc1ccccc1O2		4.9		0.13	> 20000	inactive				150
CN(C)CCNC(=O)c1cccc2c1Oc1ccc(Br)cc1O2		5.34	100	0.18	1900	inactive				
Cc1ccc2c(c1)Oc1cccc(C(=O)NCCN(C)C)c1O2		5.11	45	0.2	3300	inactive				
CN(C)CCNC(=O)c1cccc2c1Oc1cc(Cl)c(Cl)cc1O2			150	0.25	5130	inactive		830		
CN(C)CCNC(=O)c1cccc2c1Oc1cccc(Cl)c1O2		5.15	100	0.21	1300	inactive				
CN(C)CCNC(=O)c1cccc2c1Oc1c(Cl)cccc1O2	106	5.48	100	-0.01	230		2600			
CN(C)CCNC(=O)c1cc([N+](=O)[O-])cc2c1Oc1ccccc1O2		5.37	225	-0.16	1700	inactive				
